Columns and labels:
human topoisomerase I = molecular target: T1, human topoisomerase I (Homo sapiens, UniProt P11387); assay: Topoisomerase I-mediated DNA cleavage assay; format: biochemical; conditions: for TOP1-targeting activity (in words): summary of Table 1
T1 sequence (P11387 1-765): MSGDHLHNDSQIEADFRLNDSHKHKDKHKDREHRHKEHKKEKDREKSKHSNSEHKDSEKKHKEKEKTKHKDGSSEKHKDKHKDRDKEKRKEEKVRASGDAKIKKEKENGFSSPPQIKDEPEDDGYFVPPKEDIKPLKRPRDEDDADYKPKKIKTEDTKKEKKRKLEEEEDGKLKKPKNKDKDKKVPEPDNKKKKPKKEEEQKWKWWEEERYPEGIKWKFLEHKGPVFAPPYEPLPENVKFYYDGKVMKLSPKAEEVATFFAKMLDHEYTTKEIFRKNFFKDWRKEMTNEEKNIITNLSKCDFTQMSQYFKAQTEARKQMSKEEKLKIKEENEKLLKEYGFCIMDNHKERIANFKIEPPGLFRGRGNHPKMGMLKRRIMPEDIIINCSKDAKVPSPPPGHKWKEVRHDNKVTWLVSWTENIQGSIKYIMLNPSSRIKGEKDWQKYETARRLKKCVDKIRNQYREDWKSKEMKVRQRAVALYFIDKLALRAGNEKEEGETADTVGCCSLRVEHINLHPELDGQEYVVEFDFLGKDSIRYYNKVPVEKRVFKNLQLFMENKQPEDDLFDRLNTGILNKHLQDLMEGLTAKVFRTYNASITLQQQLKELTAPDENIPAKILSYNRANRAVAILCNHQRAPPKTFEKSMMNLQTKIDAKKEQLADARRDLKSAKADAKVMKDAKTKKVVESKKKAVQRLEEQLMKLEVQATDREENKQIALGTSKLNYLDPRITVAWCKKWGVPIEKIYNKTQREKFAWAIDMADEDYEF

[1] = system: MDA-MB-435 human tumor xenografts; assay: Human tumor xenograft antitumor bioassay; format: in vivo, athymic nude mice; conditions: for Average tumor volume: MDA-MB-435 xenograft in athymic nude mice; for Antitumor activity in vivo (in words): MDA-MB-435 xenograft, at maximally tolerated doses, I.P.
Procedure, shortened: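 Female NCR/NU NU mice, about 9 weeks old, were inoculated sc in the right flank with 1.5 × 10^6 MDA-MB-435 cells (RPMI 1640/10% FBS culture) and grouped by matched tumor volume at 19–20 days. Test compound was given qd × 5/week at per-compound doses, some adjusted during the study; vehicle was 0.1% citrate in H2O. Caliper tumor volume ((l*w2)/2) was taken every other day, with daily weights.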

KBV-1 cells = assay: MTT cytotoxicity assay in KBV-1; format: cell-based; conditions: for Substrate for MDR1 efflux transporter (conclusion in words): from relative cytotoxicity KBV-1 vs KB3-1
KBH5.0 cells = assay: MTT cytotoxicity assay in KBH5.0; format: cell-based; conditions: from relative cytotoxicity KBH5.0 vs KB3-1
RPMI8402 cells = assay: MTT cytotoxicity assay in RPMI8402; format: cell-based, human

Row | SMILES | TOP1-mediated cleavage (REC, relative effective concentration) (human topoisomerase I; concentration relative to topotecan (=1) producing 10% cleavage of plasmid DNA) | Average tumor volume ([1]; Day 7, I.P.) [mm^3] | Average tumor volume ([1]; Day 14, I.P.) [mm^3] | Average tumor volume ([1]; Day 21, I.P.) [mm^3] | Average tumor volume ([1]; Day 28, I.P.) [mm^3] | Average tumor volume ([1]; Day 35, I.P.) [mm^3] | Average tumor volume ([1]; Day 42, I.P.) [mm^3] | Average tumor volume ([1]; Day 49, I.P.) [mm^3] | Antitumor activity in vivo (in words) [1] | TOP1-targeting activity (in words) (human topoisomerase I) | Substrate for MDR1 efflux transporter (conclusion in words) (KBV-1 cells) | Substrate for BCRP efflux transporter (conclusion in words) (KBH5.0 cells) | fold less cytotoxic than 13 (RPMI8402 cells) | fold difference in IC50 values between KB3-1 cells and KBV-1 cells (KBV-1 cells; KBV-1 vs KB3-1) [fold]
1 | CC[C@@]1(O)C(=O)OCc2c1cc1n(c2=O)Cc2cc3ccccc3nc2-1 [CPT, camptothecin, reference compound] | 0.2 |  |  |  |  |  |  |  |  |  |  |  |  | 
2 | COc1cc2c(=O)n(CCN(C)C)c3c4cc5c(cc4ncc3c2cc1OC)OCO5 [Compound 1, 5H-8,9-dimethoxy-5-(2-N,N-dimethylaminoethyl)-2,3-methylenedioxydibenzo[c,h][1,6]-naphthyridin-6-one] |  | 120 | 123 | 145 | 158 | 175 | 189 | 242 |  |  |  |  |  | 
3 | CCN(CCn1c(=O)c2cc(OC)c(OC)cc2c2cnc3cc4c(cc3c21)OCO4)CC(F)(F)F [Compound 8, 2,3-Methylenedioxy-8,9-dimethoxy-5-[N-ethyl-N-(2,2,2-trifluoroethyl)aminoethyl]dibenzo[c,h][1,6]naphthyridin-6-one] |  | 127 | 176 | 268 | 310 | 435 | 543 | 718 | less efficacious than the N-ethyl-N-cyanomethyl analog 11 or the N-ethyl-N-propargyl derivative 14 |  |  |  |  | 
4 | COc1cc2c(=O)n(CCN(C)CC#N)c3c4cc5c(cc4ncc3c2cc1OC)OCO5 [Compound 10, 2,3-Methylenedioxy-8,9-dimethoxy-5-[N-cyanomethyl-N-methylaminoethyl]dibenzo[c,h][1,6]naphthyridin-6-one] |  | 149 | 222 | 370 | 392 | 528 | 669 | 919 | less active than the N-methyl-N-propargyl 13 or N-methyl-N-acetamide 16 |  |  |  |  | 
5 | CCN(CC#N)CCn1c(=O)c2cc(OC)c(OC)cc2c2cnc3cc4c(cc3c21)OCO4 [Compound 11, 2,3-Methylenedioxy-8,9-dimethoxy-5-[N-cyanomethyl-N-ethylaminoethyl]dibenzo[c,h][1,6]naphthyridin-6-one] |  | 100 | 156 | 178 | 202 | 293 | 361 | 435 | less potent and effective than ARC-111 |  |  |  |  | 
6 | COc1cc2c(=O)n(CCN(CC#N)C(C)C)c3c4cc5c(cc4ncc3c2cc1OC)OCO5 [Compound 12, 2,3-Methylenedioxy-8,9-dimethoxy-5-[N-cyanomethyl-N-isopropyl-aminoethyl]dibenzo[c,h][1,6]naphthyridin-6-one] |  | 142 | 175 | 213 | 220 | 250 | 286 | 314 | less potent and less efficacious than ARC-111 |  |  |  |  | 
7 | C#CCN(C)CCn1c(=O)c2cc(OC)c(OC)cc2c2cnc3cc4c(cc3c21)OCO4 [Compound 13, 2,3-Methylenedioxy-8,9-dimethoxy-5-[N-methyl-N-(prop-2-ynyl)aminoethyl]dibenzo[c,h][1,6]naphthyridin-6-one] |  | 144 | 167 | 218 | 284 | 317 | 358 | 433 |  | retained potent TOP1-targeting activity | does not appear to be a substrate for either MDR1 or BCRP | does not appear to be a substrate for either MDR1 or BCRP |  | 
8 | C#CCN(CC)CCn1c(=O)c2cc(OC)c(OC)cc2c2cnc3cc4c(cc3c21)OCO4 [Compound 14, 2,3-Methylenedioxy-8,9-dimethoxy-5-[N-ethyl-N-(prop-2-ynyl)aminoethyl]dibenzo[c,h][1,6]naphthyridin-6-one] |  | 115 | 106 | 170 | 204 | 331 | 349 | 488 | less potent and effective than ARC-111 | much less active as TOP1-targeting agents |  |  | 2-6 fold | 
9 | C#CCN(CCn1c(=O)c2cc(OC)c(OC)cc2c2cnc3cc4c(cc3c21)OCO4)C(C)C [Compound 15, 2,3-Methylenedioxy-8,9-dimethoxy-5-[N-isopropyl-N-(prop-2-ynyl)aminoethyl]dibenzo-[c,h][1,6]naphthyridin-6-one] |  | 99 | 112 | 165 | 170 | 234 | 310 | 357 | less potent and less efficacious than ARC-111 | much less active as TOP1-targeting agents |  |  | 2-6 fold | 
10 | COc1cc2c(=O)n(CCN(C)CC(N)=O)c3c4cc5c(cc4ncc3c2cc1OC)OCO5 [Compound 16, 2,3-Methylenedioxy-8,9-dimethoxy-5-[N-(2-amino-2-oxoethyl)-N-methylaminoethyl]dibenzo[c,h][1,6]naphthyridin-6-ones] |  | 147 | 178 | 230 | 319 | 344 | 434 | 527 |  | retained potent TOP1-targeting activity | substrates for MDR1 | appears to be a substrate for BCRP |  | 7

Reference: publication PMC2752341 (Bioorganic & medicinal chemistry, 2008)
